Columns and labels:
Leishmania donovani = assay: In vitro antiparasitic activity against Leishmania donovani was tested by sigmoidal regression analysis; assay type: functional
In short: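 Mouse peritoneal macrophages (female CD1, starch-elicited, harvested 24 h) infected with L. donovani amastigotes (strain MHOM/ET/67/L82, hamster spleen) or T. cruzi Y-strain trypomastigotes (5:1, from MDCK overlay). Infected cells exposed to a 3-fold dilution series in quadruplicate for 5 days (L. donovani) or 3 days (T. cruzi). Giemsa-stained slides scored for % macrophages cleared of amastigotes versus untreated cultures. ED50 by sigmoidal regression.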

[1] = biological target: Trypanothione reductase (Trypanosoma cruzi) (UniProt P28593); assay: The second order rate constant of the TcTR (Trypanosoma cruzi trypanothione reductase) catalyzed […].
Trypanothione reductase (Trypanosoma cruzi), sequence (P28593 whole entry, looked up): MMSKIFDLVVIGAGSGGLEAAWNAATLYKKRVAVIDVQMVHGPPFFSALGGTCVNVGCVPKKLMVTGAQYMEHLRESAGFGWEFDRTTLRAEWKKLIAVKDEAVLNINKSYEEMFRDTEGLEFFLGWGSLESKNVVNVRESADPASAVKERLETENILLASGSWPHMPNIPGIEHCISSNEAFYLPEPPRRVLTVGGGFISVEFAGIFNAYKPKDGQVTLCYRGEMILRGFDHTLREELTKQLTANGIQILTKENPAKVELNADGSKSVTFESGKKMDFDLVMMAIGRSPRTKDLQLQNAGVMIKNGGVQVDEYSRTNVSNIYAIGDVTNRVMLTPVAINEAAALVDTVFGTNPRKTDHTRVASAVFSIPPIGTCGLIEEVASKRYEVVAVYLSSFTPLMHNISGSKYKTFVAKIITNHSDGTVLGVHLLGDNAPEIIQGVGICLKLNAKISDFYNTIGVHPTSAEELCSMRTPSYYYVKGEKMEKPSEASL
In short: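 Recombinant TcTR (0.6 U) in 20 mM Hepes, 1 mM EDTA, 0.15 M KCl, pH 7.25 at 22 °C, with 200 µM NADPH and naphthoquinone at five concentrations (0–100 µM) in 1% DMSO. NADPH oxidation at 340 nm; intrinsic oxidase rate not subtracted. Km and Vmax from nonlinear Michaelis–Menten fit; kcat and kcat/Km calculated.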

[2] = biological target: Trypanothione reductase (Trypanosoma cruzi) (UniProt P28593); assay: Rate of NADPH oxidation by TcTR in presence of 100 uM NQ was determined in comparison to intrinsic oxidase activity
In short: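 Quinone reductase activity of recombinant TcTR measured as NADPH oxidation at 340 nm. Buffer was 20 mM Hepes, 1 mM EDTA, 0.15 M KCl, pH 7.25, with 250 µM NADPH at 25 °C. Rate with naphthoquinone (100 µM for line 8, 25 µM for line 9) divided by intrinsic oxidase rate of enzyme plus NADPH alone. Mean of at least two measurements.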

[3] = biological target: T1, Dihydrolipoyl dehydrogenase, mitochondrial (Sus scrofa) (UniProt P09623); assay: The second order rate constant of the pig heart LipDH (lipoamide dehydrogenase) catalyzed NADH oxidation.
T1 sequence (whole entry): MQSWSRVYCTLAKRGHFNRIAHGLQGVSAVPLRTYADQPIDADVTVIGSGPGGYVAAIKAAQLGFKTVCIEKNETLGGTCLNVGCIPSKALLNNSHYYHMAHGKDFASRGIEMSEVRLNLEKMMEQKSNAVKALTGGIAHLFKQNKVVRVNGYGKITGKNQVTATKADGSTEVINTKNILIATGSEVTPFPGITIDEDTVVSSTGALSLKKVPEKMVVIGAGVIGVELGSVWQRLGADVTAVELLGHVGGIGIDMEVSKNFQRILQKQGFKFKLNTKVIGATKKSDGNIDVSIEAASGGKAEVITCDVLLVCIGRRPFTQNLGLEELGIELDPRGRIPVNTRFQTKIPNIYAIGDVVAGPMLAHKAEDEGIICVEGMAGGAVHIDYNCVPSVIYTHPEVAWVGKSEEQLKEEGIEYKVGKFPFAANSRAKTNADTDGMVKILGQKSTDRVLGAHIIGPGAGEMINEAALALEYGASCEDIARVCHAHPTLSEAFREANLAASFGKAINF
In short: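 Recombinant T. cruzi LipDH (E. coli, purified) or pig heart LipDH, 0.1–2.5 µg/mL. Buffer was 50 mM potassium phosphate, 1 mM EDTA, pH 7.0, with 100 µM NADH and naphthoquinone at 10 µM–1.2 mM; all assays carried equal DMSO. Run at 31 °C, started with enzyme, NADH decrease followed at 340 nm. Km and Vmax from Lineweaver–Burk plots. At least duplicate.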

[4] = biological target: T1, Dihydrolipoyl dehydrogenase, mitochondrial (Sus scrofa); assay: Ratio of cytochrome c reduction and NADH oxidation by pig heart LipDH (lipoamide dehydrogenase) at 50 uM concentration, in cytochrome c assay
In short: (§1)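 T. cruzi or pig heart LipDH in 50 mM potassium phosphate pH 7.0 with 100 µM NADH, 50 µM cytochrome c and 50 µM naphthoquinone at 31 °C. Cytochrome c reduction read at 550 nm; NADH oxidation measured at 340 nm in the same conditions without cytochrome c. One-electron reduction % = cytochrome c rate ÷ (2 × NADH rate). At least duplicate.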

Trypanosoma cruzi = assay: Ratio of cytochrome c reduction and NADH oxidation by TcLipDH (Trypanosoma cruzi lipoamide dehydrogenase) at 50 uM concentration, in cytochrome c assay; in short: as §1

Compound	k cat/Km [1]	ED50 (Leishmania donovani) [µM]	also measured
CN1CCN(CCCNC(=O)CCCCC2=C(CCCCC(=O)NCCCN3CCN(C)CC3)C(=O)c3c(O)cccc3C2=O)CC1	–	38.2	–
O=C(O)CCCCC1=C(CCCCC(=O)O)C(=O)c2c(O)cccc2C1=O	–	> 80	–
CC1=C(O)c2ccccc2C(=O)/C1=N\CCCN1CCN(C)CC1	–	–	x fold [2]: 2
CC1=C(CCCCCC(=O)O)C(=O)c2c(O)cccc2C1=O	–	28	–
CC1=C(CCCCCNC(=O)OC(C)(C)C)C(=O)c2c(O)cccc2C1=O	–	33.8	–
CC1=C(CCCC(=O)NCCCN2CCN(C)CC2)C(=O)c2c(O)cccc2C1=O	–	66	x fold [2]: 40
CC1=C(CCCC(=O)N2CCN(C)CC2)C(=O)c2c(O)cccc2C1=O	–	82	x fold [2]: 14
CC1=C(CCCC(=O)NCCCN2CCN(C)CC2)C(=O)c2ccccc2C1=O	–	> 76	x fold [2]: 11
CN1CCN(C(=O)CCCC2=C(CCCC(=O)N3CCN(C)CC3)C(=O)c3c(O)cccc3C2=O)CC1	–	> 48	x fold [2]: 220
CC1=C(NCCCNCCCCNCCCN)C(=O)c2c(O)cccc2C1=O	–	> 30	–
CC1=C(CCCCC(=O)O)C(=O)c2ccccc2C1=O	–	39	–
CC1=C(CCCCCC(=O)O)C(=O)c2ccccc2C1=O	–	18	–
CC1=C(CCCCC(=O)NCCCN2CCN(CCCNC(=O)CCCCC3=C(C)C(=O)c4cccc(O)c4C3=O)CC2)C(=O)c2c(O)cccc2C1=O	–	29.6	–
CN(C)CCCN1CCN(CC2=C(N3CCN(CCCN(C)C)CC3)C(=O)c3ccccc3C2=O)CC1	–	–	x fold [2]: 3.9
CC1=C(CCC(=O)NCCCN2CCN(C)CC2)C(=O)c2c(O)cccc2C1=O	–	–	k cat/Km [3]: 6.1 10e4 M-1 s-1; Reduction [4]: 0.6%; Reduction (Trypanosoma cruzi): 1.9%
CC1=C(CCCC(=O)N2CCN(C)CC2)C(=O)c2ccccc2C1=O	–	32	–
CC1=C(CCCCC(=O)O)C(=O)c2c(O)cccc2C1=O	–	56	–
CC1=C(NCCCNCCCN)C(=O)c2c(O)cccc2C1=O	–	> 30	x fold [2]: 2

Compound	k cat/Km [1]	ED50 (Leishmania donovani) [µM]	also measured
O=C(O)CCCC1=C(CCCC(=O)O)C(=O)c2c(O)cccc2C1=O	–	> 87	–
O=C(O)CCCCCC1=C(CCCCCC(=O)O)C(=O)c2ccccc2C1=O	–	> 74	–
CN1CCN(C(=O)CCC2=C(CCC(=O)N3CCN(C)CC3)C(=O)c3c(O)cccc3C2=O)CC1	–	> 62	–
CC1=C(CCNC(=O)OC(C)(C)C)C(=O)c2ccccc2C1=O	–	8.8	–
CN1CCN(CCCNC(=O)CCC2=C(CCC(=O)NCCCN3CCN(C)CC3)C(=O)c3c(O)cccc3C2=O)CC1	–	> 50	–
CC1=C(CCCCCNC(=O)OC(C)(C)C)C(=O)c2ccccc2C1=O	–	12.5	–
CC1=C(CCNC(=O)OC(C)(C)C)C(=O)c2c(O)cccc2C1=O	–	11.8	–
CC1=C(CCCCNC(=O)OC(C)(C)C)C(=O)c2c(O)cccc2C1=O	–	14.2	–
CC1=C(NCCCNCCC/N=C2/C(=O)c3ccccc3C(O)=C2C)C(=O)c2ccccc2C1=O	–	–	x fold [2]: 4
CC1=C(CCC(=O)N2CCN(C)CC2)C(=O)c2c(O)cccc2C1=O	–	> 88	x fold [2]: 38
CC1=C(NCCCN2CCN(CCCN)CC2)C(=O)c2c(O)cccc2C1=O	–	–	x fold [2]: 6.4
CC1=C(CCCCNC(=O)OC(C)(C)C)C(=O)c2ccccc2C1=O	–	16.5	–
CC1=C(CCCC(=O)O)C(=O)c2c(O)cccc2C1=O	–	> 109	–
CN1CCN(CCCNC(=O)CCCC2=C(CCCC(=O)NCCCN3CCN(C)CC3)C(=O)c3c(O)cccc3C2=O)CC1	–	> 59	x fold [2]: 45
O=C(O)CCC1=C(CCC(=O)O)C(=O)c2c(O)cccc2C1=O	–	> 93	–
CC1=C(NCCCCN)C(=O)c2ccccc2C1=O	–	> 12.5	–
CC1=C(CCC(=O)N2CCN(C)CC2)C(=O)c2ccccc2C1=O	–	87	x fold [2]: 19

Now from value to compound, other results behind:

k cat/Km [1]	Compound	ED50 (Leishmania donovani) [µM]	also measured
2.3 10e4 M-1 s-1	CC1=C(CCCCCC(=O)NCCCNCCCNC(=O)CCCCCC2=C(C)C(=O)c3ccccc3C2=O)C(=O)c2ccccc2C1=O	22.8	–
4.5 10e4 M-1 s-1	CC1=C(CCC(=O)NCCCNCCCNC(=O)CCC2=C(C)C(=O)c3cccc(O)c3C2=O)C(=O)c2c(O)cccc2C1=O	> 49	–
8.4 10e4 M-1 s-1	CC1=C(CCCCC(=O)NCCCN2CCN(CCCNC(=O)CCCCC3=C(C)C(=O)c4ccccc4C3=O)CC2)C(=O)c2ccccc2C1=O	31.3	–
5.1 10e4 M-1 s-1	CC1=C(CCC(=O)NCCCN2CCN(CCCNC(=O)CCC3=C(C)C(=O)c4cccc(O)c4C3=O)CC2)C(=O)c2c(O)cccc2C1=O	> 44	–
2.3 10e4 M-1 s-1	CC1=C(CCCC(=O)NCCCCNCCCNC(=O)CCCC2=C(C)C(=O)c3ccccc3C2=O)C(=O)c2ccccc2C1=O	> 48	–
16.8 10e4 M-1 s-1	CC1=C(CCCCCC(=O)NCCCN2CCN(CCCNC(=O)CCCCCC3=C(C)C(=O)c4cccc(O)c4C3=O)CC2)C(=O)c2c(O)cccc2C1=O	17.4	–
3.6 10e4 M-1 s-1	CC1=C(CCCC(=O)NCCCCNCCCNC(=O)CCCC2=C(C)C(=O)c3cccc(O)c3C2=O)C(=O)c2c(O)cccc2C1=O	> 46	–
11.4 10e4 M-1 s-1	CC1=C(CCCCC(=O)NCCCNCCCNC(=O)CCCCC2=C(C)C(=O)c3cccc(O)c3C2=O)C(=O)c2c(O)cccc2C1=O	11.1	–
13.3 10e4 M-1 s-1	CC1=C(CCCCCC(=O)NCCCCNCCCNC(=O)CCCCCC2=C(C)C(=O)c3cccc(O)c3C2=O)C(=O)c2c(O)cccc2C1=O	34.8	–
3.5 10e4 M-1 s-1	CC1=C(CCCC(=O)NCCCN2CCN(CCCNC(=O)CCCC3=C(C)C(=O)c4cccc(O)c4C3=O)CC2)C(=O)c2c(O)cccc2C1=O	38.5	–
7.7 10e4 M-1 s-1	CC1=C(CCC(=O)NCCCCNCCCNC(=O)CCC2=C(C)C(=O)c3cccc(O)c3C2=O)C(=O)c2c(O)cccc2C1=O	> 48	–
5.1 10e4 M-1 s-1	CC1=C(CCC(=O)NCCCCNCCCNC(=O)CCC2=C(C)C(=O)c3ccccc3C2=O)C(=O)c2ccccc2C1=O	> 50	–
3.3 10e4 M-1 s-1	CC1=C(CCCCCC(=O)NCCCN2CCN(CCCNC(=O)CCCCCC3=C(C)C(=O)c4ccccc4C3=O)CC2)C(=O)c2ccccc2C1=O	14.3	–
6.5 10e4 M-1 s-1	CC1=C(CCCC(=O)NCCCNCCCNC(=O)CCCC2=C(C)C(=O)c3cccc(O)c3C2=O)C(=O)c2c(O)cccc2C1=O	46.7	–
13 10e4 M-1 s-1	CC1=C(CCCCC(=O)NCCCCNCCCNC(=O)CCCCC2=C(C)C(=O)c3cccc(O)c3C2=O)C(=O)c2c(O)cccc2C1=O	7.8	–
5.8 10e4 M-1 s-1	CC1=C(CCCCC(=O)NCCCCNCCCNC(=O)CCCCC2=C(C)C(=O)c3ccccc3C2=O)C(=O)c2ccccc2C1=O	11.9	–
2.3 10e4 M-1 s-1	CC1=C(CCC(=O)NCCCNCCCNC(=O)CCC2=C(C)C(=O)c3ccccc3C2=O)C(=O)c2ccccc2C1=O	> 51	–
4.8 10e4 M-1 s-1	CC1=C(CCCCCC(=O)NCCCCNCCCNC(=O)CCCCCC2=C(C)C(=O)c3ccccc3C2=O)C(=O)c2ccccc2C1=O	5.4	–
0.8 10e4 M-1 s-1	CC1=C(CCCCC(=O)NCCCNCCCNC(=O)CCCCC2=C(C)C(=O)c3ccccc3C2=O)C(=O)c2ccccc2C1=O	> 45	–
14.5 10e4 M-1 s-1	CC1=C(CCCCCC(=O)NCCCNCCCNC(=O)CCCCCC2=C(C)C(=O)c3cccc(O)c3C2=O)C(=O)c2c(O)cccc2C1=O	10.3	–
4.2 10e4 M-1 s-1	CC1=C(CCCC(=O)NCCCN2CCN(CCCNC(=O)CCCC3=C(C)C(=O)c4ccccc4C3=O)CC2)C(=O)c2ccccc2C1=O	14.7	–
1.6 10e4 M-1 s-1	CC1=C(CCCC(=O)NCCCNCCCNC(=O)CCCC2=C(C)C(=O)c3ccccc3C2=O)C(=O)c2ccccc2C1=O	> 49	–

Reference: ChEMBL document CHEMBL1134791, “2- and 3-substituted 1,4-naphthoquinone derivatives as subversive substrates of trypanothione reductase and lipoamide dehydrogenase from Trypanosoma cruzi: synthesis and correlation between redox cycling activities and in vitro cytotoxicity” (J Med Chem, 2001)
